Source: ChEMBL document CHEMBL4732199, “Potent and orally bioavailable CDK8 inhibitors: Design, synthesis, structure-activity relationship analysis and biological evaluation” (Eur J Med Chem, 2021)

How the values were obtained:
[1] = system: MV4-11; assay: Growth inhibition of human MV4-11 cells after 72 hrs by resazurin staining based assay; format: functional
Summary of the method: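 MV4-11 leukaemia cells grown in medium with 10% FBS at 37 °C, 5% CO2. Growth was read by a 72-h resazurin viability assay. GI50 was obtained by nonlinear regression and reported as mean ± standard deviation of at least two replicates.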

[2] = molecular target: CDK8/Cyclin C (Homo sapiens, UniProt P49336); assay: Inhibition of CDK8/cyclin C (unknown origin) using RBER-IRStide as substrate incubated for 60 mins in presence of [gamma33P]ATP by scintillation counting method; format: protein-complex assay
Chain of CDK8/Cyclin C (P49336 whole entry): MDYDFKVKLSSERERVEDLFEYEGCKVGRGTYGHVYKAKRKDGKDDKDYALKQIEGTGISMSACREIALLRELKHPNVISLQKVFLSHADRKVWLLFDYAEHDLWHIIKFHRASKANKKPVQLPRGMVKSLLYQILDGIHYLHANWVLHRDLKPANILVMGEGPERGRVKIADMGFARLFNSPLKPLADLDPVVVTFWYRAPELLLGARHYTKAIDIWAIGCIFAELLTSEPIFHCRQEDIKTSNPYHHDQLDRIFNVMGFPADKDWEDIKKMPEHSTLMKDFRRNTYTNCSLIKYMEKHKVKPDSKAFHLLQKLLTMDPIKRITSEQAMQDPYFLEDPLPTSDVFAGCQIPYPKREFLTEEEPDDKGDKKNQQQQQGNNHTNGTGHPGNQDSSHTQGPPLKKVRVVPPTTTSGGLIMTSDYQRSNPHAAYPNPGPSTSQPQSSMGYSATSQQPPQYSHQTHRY
Chain of CDK8/Cyclin C (P24863 whole entry, further chain): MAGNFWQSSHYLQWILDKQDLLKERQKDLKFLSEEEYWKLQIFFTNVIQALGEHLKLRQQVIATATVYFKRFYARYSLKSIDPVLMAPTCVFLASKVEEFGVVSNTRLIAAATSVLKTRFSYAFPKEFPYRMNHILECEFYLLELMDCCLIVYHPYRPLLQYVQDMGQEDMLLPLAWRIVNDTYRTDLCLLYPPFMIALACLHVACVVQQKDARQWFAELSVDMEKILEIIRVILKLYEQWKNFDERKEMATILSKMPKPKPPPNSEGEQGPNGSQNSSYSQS

SMILES | GI50 [1] [nM] | Ki [2] [nM]
CNC(=O)c1ccn(-c2c(Cl)cncc2-c2ccc(-c3cnn(C)c3)cc2)c1 | 35000 | 2030
O=C1NCCC12CCN(c1c(Cl)cncc1-c1cnn(-c3ccccc3)c1)CC2 | 840 | 42
Cn1ncc2cc(Nc3cncc(Cl)c3N3CCC4(CCNC4=O)CC3)ccc21 | 1710 | 670
Cn1cc(-c2ccc(-c3cncc(Cl)c3-n3ccc(C(=O)O)c3)cc2)cn1 | 87100 | 4190
Cn1cc(-c2ccc(-c3cncc(Cl)c3-n3ccc(C(N)=O)c3)cc2)cn1 | 9580 | 1090
CC(C)(C)OC(=O)N1CCC(n2cc(-c3cncc(Cl)c3N3CCC4(CCNC4=O)CC3)cn2)CC1 | 12200 | 700
O=C1NCCC12CCN(c1c(Cl)cncc1-c1cn(S(=O)(=O)c3ccccc3)c3ccccc13)CC2 | 28400 | 645

Results, then the compound that gave them:

GI50 [1] [nM] | Ki [2] [nM] | SMILES
6840 | 156 | O=C1NCCC12CCN(c1c(Cl)cncc1-c1cc3ccccc3[nH]1)CC2
7820 | 50 | O=C1NCCC12CCN(c1c(Cl)cncc1-c1c[nH]c3ncccc13)CC2
5260 | 52 | Cn1cc2c(-c3cncc(Cl)c3N3CCC4(CCNC4=O)CC3)cccc2n1
9150 | 114 | O=C1NCCC12CCN(c1c(Cl)cncc1-c1cccc3cccnc13)CC2
6680 | 16 | O=C1NCCC12CCN(c1c(Cl)cncc1-c1cccc3c1oc1ccccc13)CC2
350 | 21 | O=C1NCCC12CCN(c1c(Cl)cncc1-c1csc3ccccc13)CC2
53500 | 138 | O=C1NCCC12CCN(c1c(Cl)cncc1-c1ccnc3ccccc13)CC2
30600 | 58 | O=C1NCCC12CCN(c1c(Cl)cncc1-c1cn(Cc3ccccc3)c3ncccc13)CC2
10100 | 79 | Cn1c(-c2cncc(Cl)c2N2CCC3(CCNC3=O)CC2)cc2ccccc21
